NALP1 inh: NALP1 inhibition; S. cerevisiae NALP1/ASC/caspase-1 growth, X-gal OD620, 72 h; 280,000 tested, 0.61% active; inhibition, % at 10 µM; AID 2071; in the data active means inhibition mostly above about 24%, no sharp cut-off; inactive means mostly below about 32%
Pemphigus Ab inh: human desmoglein-3 autoantibody binding inhibition; DSG3-coupled beads, scFv-anti-DSG3-GFP binding, flow cytometry; active compounds read low; 310,000 tested, 0.48% active; binding (percent of control), % at 10 µM; AID 588358;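 active means binding more than 3 SD below its plate's average and above zero; inconclusive means below that plate limit but binding exactly zero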;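 further: hits lower antibody fragment binding to DSG3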
Target sequence (P32926 whole entry, looked up, the tested form may be a part): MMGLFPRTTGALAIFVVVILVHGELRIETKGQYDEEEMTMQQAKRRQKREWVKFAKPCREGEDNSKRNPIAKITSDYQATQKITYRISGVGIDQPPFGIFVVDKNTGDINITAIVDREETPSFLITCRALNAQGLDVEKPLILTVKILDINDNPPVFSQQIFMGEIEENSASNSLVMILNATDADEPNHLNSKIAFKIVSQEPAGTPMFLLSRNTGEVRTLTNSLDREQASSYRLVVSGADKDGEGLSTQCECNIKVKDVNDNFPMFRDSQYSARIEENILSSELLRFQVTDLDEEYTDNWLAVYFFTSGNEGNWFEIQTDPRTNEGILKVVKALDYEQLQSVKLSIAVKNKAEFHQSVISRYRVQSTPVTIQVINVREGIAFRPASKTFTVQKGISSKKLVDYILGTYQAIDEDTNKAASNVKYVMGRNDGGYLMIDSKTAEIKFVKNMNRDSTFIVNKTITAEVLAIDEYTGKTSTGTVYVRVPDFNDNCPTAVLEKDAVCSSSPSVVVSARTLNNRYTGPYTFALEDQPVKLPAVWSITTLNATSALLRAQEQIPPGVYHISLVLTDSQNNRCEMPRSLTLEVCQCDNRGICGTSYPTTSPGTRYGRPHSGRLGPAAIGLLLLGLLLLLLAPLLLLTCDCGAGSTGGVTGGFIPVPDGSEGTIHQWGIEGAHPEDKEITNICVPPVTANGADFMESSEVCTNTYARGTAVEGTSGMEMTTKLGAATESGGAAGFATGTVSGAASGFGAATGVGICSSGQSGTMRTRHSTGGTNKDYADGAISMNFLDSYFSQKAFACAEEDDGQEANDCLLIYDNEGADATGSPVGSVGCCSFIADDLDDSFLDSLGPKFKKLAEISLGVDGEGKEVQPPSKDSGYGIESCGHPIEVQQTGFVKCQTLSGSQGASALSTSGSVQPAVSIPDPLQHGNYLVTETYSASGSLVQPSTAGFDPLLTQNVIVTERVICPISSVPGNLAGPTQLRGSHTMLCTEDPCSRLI
Arr AP2 block: human beta-arrestin and AP2 interaction inhibition; FITC-arrestin peptide / GST-AP2 beads, flow cytometry; AP2 beta2 appendage carries R879A mutation; 340,000 tested, 0.31% active; AID 504490; inhibition, % at 10 µM;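 active means inhibition above a set limit, near 3 SD of compounds lacking own fluorescence, cut at about 54% in these data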;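 further: plate controls were DMSO wells for no effect and 5 µM unlabelled arrestin peptide for full effect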
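Measured by: flow cytometry, FL1 (488/535 nm); Material: AP2 appendage R879A on GSH beads; Evaluation: percent response; Timing: pre-incubation 12 min, peptide binding 1 h, room temperature; Also added: 50 nM FITC-arrestin peptide; Medium: PBS with 0.05% Tween 20 and 0.1% BSA.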
NLRP3 yeast inh: NALP3 inhibition in yeast; inhibition, % at 10 µM; Yeast reconstituted NLRP3/ASC/caspase-1, beta-gal luminescence, 24 h; 330,000 tested, 0.39% active; AID 2825;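 active means inhibition of 50% or more; inactive means inhibition below 50%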;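 further: plate controls were induced DMSO wells for no effect and uninduced yeast grown without galactose for full effect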
PolyA inh: yeast polyadenylation inhibition; S. cerevisiae SKY197-pL101 polyadenylation reporter, beta-gal luminescence; efflux-impaired pdr1/pdr3 knockout yeast; score 100 = 6 SD above DMSO; activity score, % at 12 µM; 300,000 tested, 0.02% active; AID 1875;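 active means lowest replicate activity score at least 50, where 100 means six control SD above control mean; inconclusive means lowest score under 50 but half or more replicates reach 50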;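 further: yeast exposed to compound for 9 h at 30 °C; higher score means more reporter readthrough which indicates perturbed polyadenylation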
ALR H2O2 inh: human ALR oxidase inhibition via reduced H2O2 | P55789 | purified ALR, DTT oxidation, H2O2 HRP-luminol luminescence | inhibition, % (test concentration not listed) | 290,000 tested, 3.8% active;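 active means mean replicate inhibition above about 79%, with every replicate also reaching it, limit read from the data; inconclusive means only one of the two criteria met; inactive means mean below limit and not every replicate reaching it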
* marks the source's active call; other numbers are inactive results. This is a sample that favours compounds with a hit; in the whole collection about 4.6% have one here.

`CC(C)c1ccc(C(=O)Nc2ccc(S(=O)(=O)NC3=NCCCCC3)cc2)cc1` gave Pemphigus Ab inh 98.8.
For Cc1ccc(NC(=O)CSc2nc3ncc(Br)cc3[nH]2)cc1C the results were NALP1 inh 22.8, Pemphigus Ab inh 102.0, Arr AP2 block 20.1, NLRP3 yeast inh 3.3, PolyA inh 5.2 and ALR H2O2 inh -0.5.
`Cc1nc2ccc(C(=O)NCc3ccc4c(c3)OCO4)cc2s1` gave NALP1 inh 3.5, Pemphigus Ab inh 101.4, Arr AP2 block 14.4, NLRP3 yeast inh -0.8, PolyA inh 111.7* and ALR H2O2 inh -33.0.
CSC1=NSC2=NC(=O)/C(=C\c3coc4ccccc4c3=O)C(=N)N12 was read as NALP1 inh 26.3, Arr AP2 block 0.9 and ALR H2O2 inh 97.4*.
`O=C(NNC(=S)Nc1cccc(Cl)c1)c1ccccc1OC(F)F` gave NALP1 inh 15.6, Arr AP2 block 13.0, NLRP3 yeast inh 19.2 and PolyA inh -9.1.
For CCOc1ccccc1CNC(=O)C1CCCN(c2nnc(C)c3c(C)n(-c4ccccc4)nc23)C1 (stereo not given) the results were NALP1 inh 20.9, Pemphigus Ab inh 104.5, Arr AP2 block 10.1, NLRP3 yeast inh 17.5, PolyA inh -5.0 and ALR H2O2 inh 1.0.
For CC(=O)C1=C(C)NC(SCC(=O)c2ccc(Cl)cc2Cl)=C(C#N)C1c1ccco1 (stereo not given) the results were NALP1 inh 15.6, Pemphigus Ab inh 76.8*, Arr AP2 block -39.8, NLRP3 yeast inh 12.0, PolyA inh -2.0 and ALR H2O2 inh -28.4.
For COc1ccccc1N1CCN(S(=O)(=O)c2cccc(F)c2)CC1 the results were NALP1 inh 23.7, Pemphigus Ab inh 99.2, Arr AP2 block 2.0, NLRP3 yeast inh 16.7, PolyA inh 6.8 and ALR H2O2 inh 96.9*.
`Nc1ccc(-c2nc3ccc([N+](=O)[O-])cc3[nH]2)cc1` gave NALP1 inh -29.9, Pemphigus Ab inh 99.3, Arr AP2 block 9.2, NLRP3 yeast inh 6.0, PolyA inh 5.8 and ALR H2O2 inh 96.7*.
COc1cc(NC(C)=O)c2ncccc2c1NC(C)=O was read as NALP1 inh -2.0, Pemphigus Ab inh 105.1, Arr AP2 block 0.7, NLRP3 yeast inh 21.6, PolyA inh inconclusive and ALR H2O2 inh -32.7.
`O=c1cc(CO)occ1OCc1cccc(F)c1` gave NALP1 inh 16.2, Pemphigus Ab inh 97.9, Arr AP2 block -3.4, NLRP3 yeast inh 5.3, PolyA inh 11.9 and ALR H2O2 inh -33.9.
For CC(C)c1ccc(S(=O)(=O)N2CCN(C(=O)c3cc([N+](=O)[O-])ccc3N3CCOCC3)CC2)cc1 the results were NALP1 inh 8.5, Arr AP2 block 11.1, NLRP3 yeast inh 0.0, PolyA inh -10.3 and ALR H2O2 inh -1.5.
CN(C(=O)c1ccc(Oc2ccc([N+](=O)[O-])cc2)cc1)C1CCCCC1 was read as NALP1 inh 22.6, Pemphigus Ab inh 91.9*, Arr AP2 block -8.0, NLRP3 yeast inh 37.1, PolyA inh -8.7 and ALR H2O2 inh -2.2.
`C/C(CC(=O)Nc1ccc([N+](=O)[O-])cc1)=N\NC(=O)c1ccccc1[N+](=O)[O-]` gave NALP1 inh 3.2, Pemphigus Ab inh 110.7, Arr AP2 block 1.6, NLRP3 yeast inh 7.1, PolyA inh -4.6 and ALR H2O2 inh -1.8.
Screening Cc1cccc(Cl)c1NC(=S)N1CCN(c2ccc([N+](=O)[O-])cn2)CC1 returned Pemphigus Ab inh 118.8, Arr AP2 block 15.7, NLRP3 yeast inh 9.1 and PolyA inh 6.7.
For CCOc1ccc2nc(NCCO)[nH]c2c1 the results were NALP1 inh -2.9, Pemphigus Ab inh 100.2, Arr AP2 block 3.8, NLRP3 yeast inh 8.0, PolyA inh -7.2 and ALR H2O2 inh 43.1.
For Cn1c(SCc2ccc(C(=O)Nc3nccs3)cc2)nnc1-c1ccccc1 the results were NALP1 inh 26.5, Pemphigus Ab inh 105.5, Arr AP2 block 12.0, NLRP3 yeast inh -9.9, PolyA inh -17.3 and ALR H2O2 inh 39.4.
Screening COCC(=O)Nc1ccc(C(C)C)cc1 returned NALP1 inh 15.1, Pemphigus Ab inh 99.5, Arr AP2 block 25.9, NLRP3 yeast inh 8.2, PolyA inh 3.1 and ALR H2O2 inh 0.2.
`CC(=O)N1CCc2cc(S(=O)(=O)C(C)CC(=O)NCc3ccco3)ccc21` (stereo not given) gave Pemphigus Ab inh 96.8.
`CCCCC(CCC(=O)O)(C(=O)OCC)c1csc(Nc2ccccc2)n1` (stereo not given) gave NALP1 inh 3.3, Pemphigus Ab inh 100.0, Arr AP2 block -4.7, NLRP3 yeast inh 7.4, PolyA inh 9.6 and ALR H2O2 inh 95.8*.
Screening CC1=NN(c2ccccc2)C(=O)C1c1ccccc1 (stereo not given) returned NALP1 inh 11.0, Pemphigus Ab inh 119.0, Arr AP2 block 6.6, NLRP3 yeast inh -37.4, PolyA inh -21.0 and ALR H2O2 inh 93.6*.
`Cc1cc(C)c(S(=O)(=O)N2CCC(C(=O)NCc3ccc(Cl)cc3Cl)CC2)c(C)c1` gave NALP1 inh 4.1, Arr AP2 block -1.7, NLRP3 yeast inh 47.5 and PolyA inh -89.2.
`COc1ccc(-c2cn3c(C)c(C(=O)Nc4cccc(NC(C)=O)c4)sc3n2)cc1` gave NALP1 inh 5.2, Pemphigus Ab inh 80.4*, Arr AP2 block 2.5, NLRP3 yeast inh 16.2, PolyA inh -1.8 and ALR H2O2 inh 28.9.
`O=c1c2ccccc2nc2n1C(CSc1ccc(Br)cc1)CN2` (stereo not given) gave NALP1 inh 30.9*, Pemphigus Ab inh 105.3, Arr AP2 block -4.7, NLRP3 yeast inh -6.8, PolyA inh -7.9 and ALR H2O2 inh -5.4.
`O=C(NC1CCCCCC1)c1c(O)c2cccc3c2n(c1=O)CCC3` gave NALP1 inh -13.5.
`Oc1ccc(/C=N/Nc2ncnc3c2ncn3Cc2ccccc2)cc1O` gave NALP1 inh 27.6, Pemphigus Ab inh 102.2, NLRP3 yeast inh 40.4, PolyA inh 14.0 and ALR H2O2 inh 96.0*.
`O=C(Nc1nccs1)c1cccc(N2C(=O)C3C4C=CC(C4)C3C2=O)c1` (stereo not given) gave NALP1 inh 22.2, Pemphigus Ab inh 95.2, Arr AP2 block 24.5, NLRP3 yeast inh 6.1, PolyA inh 7.8 and ALR H2O2 inh -4.7.
`c1ccc(-c2nc3ccccn3c2NCc2ccc3c(c2)OCO3)cc1` gave NALP1 inh 16.3, Pemphigus Ab inh 116.5, Arr AP2 block 0.8, NLRP3 yeast inh 13.4, PolyA inh -6.1 and ALR H2O2 inh 81.1*.
`COc1cc(/C=N/N2CCN(Cc3ccc(Cl)cc3)CC2)cc(Br)c1O` gave NALP1 inh 22.0, Pemphigus Ab inh 105.8, Arr AP2 block -5.4, NLRP3 yeast inh 27.4, PolyA inh -4.8 and ALR H2O2 inh 90.8*.
`COc1nc2c(C)cccc2cc1-c1noc(-c2ccco2)n1` gave NALP1 inh -2.3, Pemphigus Ab inh 111.2, Arr AP2 block -2.9, NLRP3 yeast inh 9.0 and ALR H2O2 inh 2.4.
Screening CN(C)Cc1c(O)ccc2c3c(c(=O)oc12)CCCCC3 returned NALP1 inh 8.1, Pemphigus Ab inh 99.3, Arr AP2 block 0.1, NLRP3 yeast inh 22.6, PolyA inh 7.5 and ALR H2O2 inh 89.8*.
